Measured values taken from ChEMBL document CHEMBL1125259, “Lipophilic glycosyl phosphotriester derivatives of AZT: synthesis, NMR transmembrane transport study, and antiviral activity” (1991).

Legend:
CCRF-CEM [1] = experiment: Concentration required to reduce the viability of uninfected cells (CEM-CL13) by 50% on day 22.; format: functional; conditions: Homo sapiens, 528 h, read-out: CD50 (the source's name)
Summary of the method: (§1)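 CEM-C113 cells (1×10^5 cells/mL) were infected with HIV-1 LAV-Bru or mock-infected, with compound dilutions in triplicate, for at least 7 days. Medium with or without drug was renewed every 3–4 days for longer runs. MTT absorbance was read at 540 nm. CD50 = 50% reduction of mock-infected absorbance; ED50 = dose giving 50% protection from CPE. Values are averages of at least two experiments.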

CCRF-CEM [2] = experiment: Concentration required to reduce the viability of uninfected cells (CEM-CL13) by 50% on day 7.; format: functional; conditions: Homo sapiens, 168 h, read-out: CD50 (the source's name); summary of the method: as §1
[3] = target: Human immunodeficiency virus type 1 reverse transcriptase (Human immunodeficiency virus 1) (UniProt Q72547); experiment: Compound ability to inhibit the production of HIV reverse transcriptase (RT) in culture supernatant of monocytic U937 on at 7 days at a concentration 5 uM; format: functional
Summary of the method: (§2)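 HIV-1-infected monocytic U937 cultures were kept up to 14 days with compound. Supernatant RT activity was measured as for CEM-C113, as [³H] cpm/50 µL. % inhibition = 100 − 100 × (cpm of treated samples / cpm of control virus).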

[4] = target: Human immunodeficiency virus type 1 reverse transcriptase (Human immunodeficiency virus 1) (UniProt Q72547); experiment: Compound ability to inhibit the production of HIV reverse transcriptase (RT) in preinfected PBL (peripheral blood lymphocytes) at 10 days at a concentration 1 uM; format: functional
Summary of the method: (§3)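 PBL were infected with HIV-1 for 1 h at 37 °C, washed twice, and resuspended in complete medium with 10% interleukin-2 and anti-human α-interferon (1000 units/mL). Cells were plated at 1×10^6 cells/well with or without compound. At each time point, 50 µL supernatant was taken for RT assay ([³H]dTTP incorporation, cpm).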

[5] = target: Human immunodeficiency virus type 1 reverse transcriptase (Human immunodeficiency virus 1) (UniProt Q72547); experiment: Compound ability to inhibit the production of HIV reverse transcriptase (RT) in preinfected PBL (peripheral blood lymphocytes) at 21 days at a concentration 1 uM; format: functional; summary of the method: as §3
[6] = target: Human immunodeficiency virus type 1 reverse transcriptase (Human immunodeficiency virus 1) (UniProt Q72547); experiment: Compound ability to inhibit the production of HIV reverse transcriptase (RT) in preinfected PBL (peripheral blood lymphocytes) at 21 days at a concentration 5 uM; format: functional; summary of the method: as §3
[7] = target: Human immunodeficiency virus type 1 reverse transcriptase (Human immunodeficiency virus 1) (UniProt Q72547); experiment: Compound ability to inhibit the production of HIV reverse transcriptase (RT) in culture supernatant of monocytic U937 on at 11 days at a concentration 5 uM; format: functional; summary of the method: as §2
[8] = target: Human immunodeficiency virus type 1 reverse transcriptase (Human immunodeficiency virus 1) (UniProt Q72547); experiment: Compound ability to inhibit the production of HIV reverse transcriptase (RT) in culture supernatant of CEM-CL13 on at 15 days at a concentration 5 uM; format: functional
Summary of the method: (§4)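 CEM-C113 cells in RPMI 1640 with 5% heat-inactivated FCS and polybrene (2 µg/mL) were plated at 1×10^5 cells/mL with compound in PBS, in triplicate, and infected with HIV-1 LAV-Bru. From day 7, every 3–4 days, fresh medium with or without drug was added and 50 µL supernatant was taken for RT microassay. The RT microassay used poly(rA)-oligo(dT) and (methyl-³H)dTTP for 1 h at 37 °C, with TCA precipitation, read as cpm/50 µL.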

[9] = target: Human immunodeficiency virus type 1 reverse transcriptase (Human immunodeficiency virus 1) (UniProt Q72547); experiment: Compound ability to inhibit the production of HIV reverse transcriptase (RT) in culture supernatant of CEM-CL13 on at 22 days at a concentration 0.2 uM; format: functional; summary of the method: as §4
[10] = target: Human immunodeficiency virus type 1 reverse transcriptase (Human immunodeficiency virus 1) (UniProt Q72547); experiment: Compound ability to inhibit the production of HIV reverse transcriptase (RT) in culture supernatant of CEM-CL13 on at 26 days at a concentration 5 uM; format: functional; summary of the method: as §4
[11] = target: Human immunodeficiency virus type 1 reverse transcriptase (Human immunodeficiency virus 1) (UniProt Q72547); experiment: Compounds were evaluated for anti-RT activity at 7 days of culture; format: functional
Summary of the method: (§5)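 HIV-1 (12 500 CCID50) was preincubated with compound at 25 µM final for 60 min at 37 °C, pelleted by ultracentrifugation and resuspended. RT was measured at once with poly(rA)-oligo(dT) and ³H-dTTP (1 h, 37 °C, cpm). Treated virus was then put on CEM-C113 cells for 60 min and replaced with compound-free medium. Supernatant RT was read at days 7 and 9.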

[12] = target: Human immunodeficiency virus type 1 reverse transcriptase (Human immunodeficiency virus 1) (UniProt Q72547); experiment: Percent inhibition evaluated for anti-RT activity at 9 days of culture; format: functional; parameters: concentration or dose not given beside the values; conditions: concentration not given here; summary of the method: as §5
[13] = target: Human immunodeficiency virus type 1 reverse transcriptase (Human immunodeficiency virus 1) (UniProt Q72547); experiment: Percent inhibition measured as the production of HIV reverse transcriptase (RT) in culture supernatant of monocytic U937 on at 11 days at a concentration 1 uM; format: functional
Summary of the method: (§6)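 U937 cells in RPMI 1640 with 5% heat-inactivated FCS, penicillin, streptomycin and polybrene (2 μg/mL), 37 °C, 5% CO2. Infected with HIV-1 LAV-Bru; compounds diluted in PBS. 50 μL supernatant aliquots were assayed for RT: 1 h, 37 °C, pH 7.8, Mg2+, poly(rA)-oligo(dT), [3H]dTTP, TCA-pyrophosphate stop, filter counting. % inhibition = 100 − 100 × (treated cpm / virus-control cpm).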

[14] = target: Human immunodeficiency virus type 1 reverse transcriptase (Human immunodeficiency virus 1) (UniProt Q72547); experiment: Percent inhibition measured as the production of HIV reverse transcriptase (RT) in culture supernatant of monocytic U937 on at 11 days at a concentration 5 uM; format: functional; summary of the method: as §6
[15] = target: Human immunodeficiency virus type 1 reverse transcriptase (Human immunodeficiency virus 1) (UniProt Q72547); experiment: Percent inhibition measured as the production of HIV reverse transcriptase (RT) in culture supernatant of monocytic U937 on at 7 days at a concentration 1 uM; format: functional; summary of the method: as §6
[16] = target: Human immunodeficiency virus type 1 reverse transcriptase (Human immunodeficiency virus 1) (UniProt Q72547); experiment: Compounds were evaluated for anti-RT activity by MTT dose and %protection was reported at 7 days of culture; format: functional
Summary of the method: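 HIV-1 was preincubated with compound at 25 µM for 60 min at 37 °C, pelleted, and added to CEM-C113 cells (1×10^5 cells/mL) for 60 min at 37 °C. Medium was then replaced without compound. At days 7 and 9, viability was read by MTT assay on 100 µL of cell suspension.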

[17] = target: Human immunodeficiency virus type 1 reverse transcriptase (Human immunodeficiency virus 1) (UniProt Q72547); conditions: at 25 µM
[18] = target: Human immunodeficiency virus type 1 reverse transcriptase (Human immunodeficiency virus 1) (UniProt Q72547); experiment: Compound ability to inhibit the production of HIV reverse transcriptase (RT) in culture supernatant of monocytic U937 on at 7 days at a concentration 0.2 uM; format: functional
Summary of the method: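 HIV-1 LAV-Bru-infected U937 cultures run in complete RPMI 1640 (5% FCS, polybrene 2 µg/mL) at 37 °C with compound in triplicate. Culture supernatant (50 µL) sampled from day 7 for RT microassay: poly(rA)-oligo(dT), (methyl-3H)dTTP, Mg2+, pH 7.8, 1 h at 37 °C, TCA precipitation onto filters. Read as cpm/50 µL; % inhibition = 100 − 100 × treated/virus-control cpm.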

[19] = target: Human immunodeficiency virus type 1 reverse transcriptase (Human immunodeficiency virus 1) (UniProt Q72547); experiment: Compound ability to inhibit the production of HIV reverse transcriptase (RT) in culture supernatant of monocytic U937 on at 11 days at a concentration 0.2 uM; format: functional; summary of the method: as §2
[20] = target: Human immunodeficiency virus type 1 reverse transcriptase (Human immunodeficiency virus 1) (UniProt Q72547); experiment: Compound ability to inhibit the production of HIV reverse transcriptase (RT) in culture supernatant of CEM-CL13 on at 15 days at a concentration 1 uM; format: functional; summary of the method: as §4
[21] = target: Human immunodeficiency virus type 1 reverse transcriptase (Human immunodeficiency virus 1) (UniProt Q72547); experiment: Compound ability to inhibit the production of HIV reverse transcriptase (RT) in culture supernatant of CEM-CL13 on at 26 days at a concentration 1 uM; format: functional; summary of the method: as §4
[22] = target: Human immunodeficiency virus type 1 reverse transcriptase (Human immunodeficiency virus 1) (UniProt Q72547); experiment: Compound ability to inhibit the production of HIV reverse transcriptase (RT) in culture supernatant of CEM-CL13 on at 7 days at a concentration 1 uM; format: functional; summary of the method: as §4

SMILES	CC50 (CCRF-CEM [1]) [µM]	CC50 (CCRF-CEM [2]) [µM]	Activity (c.p.m. 50ul-1) [3]	Activity (c.p.m. 50ul-1) [4]	Activity (c.p.m. 50ul-1) [5]	Activity (c.p.m. 50ul-1) [6]	Activity (c.p.m. 50ul-1) [7]	Activity (c.p.m. 50ul-1) [8]	Activity (c.p.m. 50ul-1) [9]	Activity (c.p.m. 50ul-1) [10]	Activity (c.p.m. 50ul-1) [11]	inhibition [12] [%]	inhibition [13] [%]	inhibition [14] [%]	inhibition [15] [%]	Protection [16] [%]	inhibition [17] [%]	Activity (c.p.m. 50ul-1) [18]	Activity (c.p.m. 50ul-1) [19]	Activity (c.p.m. 50ul-1) [20]	further results
Cc1cn([C@H]2C[C@H](N=[N+]=[N-])[C@@H](COP(=O)(O)OCCO[C@H]3O[C@H](CO)[C@@H](O)[C@H](O)[C@@H]3O)O2)c(=O)[nH]c1=O	28	25	200000	4400	21300	3380	192000	852	27000	42000	47000	0	0	0	0	20	20				
Cc1cn([C@H]2C[C@H](N=[N+]=[N-])[C@@H](COP(=O)(O)OC[C@H]3OC(O)[C@@H](O)[C@@H](O)[C@@H]3O)O2)c(=O)[nH]c1=O (some centres not stated)	24	27	133000	3130	33100	19500	193000	1300	27000	103000	24000	0	5	0	0	38	2				
Cc1cn([C@H]2C[C@H](N=[N+]=[N-])[C@@H](COP(=O)(O)OC[C@H]3OC(O)[C@H](O)[C@@H](O)[C@@H]3O)O2)c(=O)[nH]c1=O (some centres not stated)	35	30	142000	771	16100	373	211000	400	2200	6000	19000	10	0	0	36		0				
Cc1cn([C@H]2C[C@H](N=[N+]=[N-])[C@@H](CO)O2)c(=O)[nH]c1=O [ZIDOVUDINE]	22	26	35000	757	44400	542	118000	500	6400	1300	5000	76	7	18	85	100	25	23000	152000	600	Activity (c.p.m. 50ul-1) [21]: 12000; Activity (c.p.m. 50ul-1) [22]: 100
CCCCCCCCCCCCCCCCOP(=O)(OC[C@H]1OC(O)[C@H](O)[C@@H](O)[C@@H]1O)OC[C@H]1OC(n2cc(C)c(=O)[nH]c2=O)C[C@@H]1N=[N+]=[N-] (some centres not stated)	3.2	11		26300	71100	150000			45000		8000	58	53		73	81		237000	178000	750	Activity (c.p.m. 50ul-1) [21]: 72000; Activity (c.p.m. 50ul-1) [22]: 2600
CCCCCCCCCCCCCCCCOP(=O)(OCCO[C@H]1O[C@H](CO)[C@@H](O)[C@H](O)[C@@H]1O)OCC1OC(n2cc(C)c(=O)[nH]c2=O)CC1N=[N+]=[N-] (some centres not stated)	3.4	20		60200					52000		81000	0	0		0	21		343000	131000	5500	Activity (c.p.m. 50ul-1) [21]: 64000; Activity (c.p.m. 50ul-1) [22]: 6000
CCCCCCCCCCCCCCCCOP(=O)(OC[C@H]1OC(O)[C@@H](O)[C@@H](O)[C@@H]1O)OC[C@H]1OC(n2cc(C)c(=O)[nH]c2=O)C[C@@H]1N=[N+]=[N-] (some centres not stated)	2.5	2.6		71500		22400			24000		18000	68	0		51	68		251000	227000	500	Activity (c.p.m. 50ul-1) [21]: 20000; Activity (c.p.m. 50ul-1) [22]: 2000
